Calls of active or inactive are those of the source. The rule behind the calls is not given here.
Key:
[1] = species: Homo sapiens; test: (§1) Inhibition of human recombinant DNA topoisomerase-2
Procedure, shortened: (§2)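 Recombinant human topo II (2 units) relaxing supercoiled pUC19 DNA (0.25 µg). Inhibitor added in 10% DMSO; 30 min at 37 °C. Stopped with sarkosyl loading buffer, run on 1% agarose in TAE, EtBr stain, conversion to relaxed form scored under UV.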

[2] = test system: HL-60; test: Cytotoxicity against human HL60 cells by MTT assay; assay type: functional, cell-based
Procedure, shortened: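 HL-60 human promyelocytic leukemia cells grown in RPMI 1640 with 10% FBS, penicillin and streptomycin at 37 °C under 5% CO2. Cells plated at 3 × 10^5 per well with a range of alkaloid concentrations. Compounds supplied as 10 mM PBS stocks and diluted into growth medium just before use. Survival read out by MTT.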

[3] = target: T1, DNA topoisomerase 1 (Homo sapiens) (UniProt P11387); test: (§3) Inhibition of human recombinant DNA topoisomerase1
T1 sequence (whole entry): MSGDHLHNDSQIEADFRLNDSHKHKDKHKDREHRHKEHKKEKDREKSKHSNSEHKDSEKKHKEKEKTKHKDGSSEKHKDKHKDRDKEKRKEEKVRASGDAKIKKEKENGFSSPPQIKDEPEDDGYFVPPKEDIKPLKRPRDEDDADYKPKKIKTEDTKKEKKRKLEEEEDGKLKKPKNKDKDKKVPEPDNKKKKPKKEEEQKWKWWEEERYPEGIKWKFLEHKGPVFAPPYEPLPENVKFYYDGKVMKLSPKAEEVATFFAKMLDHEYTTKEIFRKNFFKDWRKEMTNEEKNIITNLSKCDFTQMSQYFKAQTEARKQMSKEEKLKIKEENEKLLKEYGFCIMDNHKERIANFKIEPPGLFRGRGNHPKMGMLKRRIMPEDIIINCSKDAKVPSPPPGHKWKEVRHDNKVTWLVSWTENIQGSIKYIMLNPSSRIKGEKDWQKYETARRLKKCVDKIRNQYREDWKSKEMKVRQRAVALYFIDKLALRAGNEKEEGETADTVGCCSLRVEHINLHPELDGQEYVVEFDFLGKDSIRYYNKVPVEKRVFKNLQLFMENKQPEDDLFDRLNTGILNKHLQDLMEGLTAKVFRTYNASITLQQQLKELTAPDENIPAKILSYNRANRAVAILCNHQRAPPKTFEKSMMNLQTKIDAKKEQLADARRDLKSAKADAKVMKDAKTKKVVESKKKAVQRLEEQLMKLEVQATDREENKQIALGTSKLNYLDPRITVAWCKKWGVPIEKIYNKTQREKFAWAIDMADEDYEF
Procedure, shortened: (§4)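 Recombinant human topo I (2 units) relaxing pBR322 DNA (0.25 µg). Buffer: 10 mM Tris-HCl pH 7.9, 1 mM EDTA, 150 mM NaCl, 0.1% BSA, 0.1 mM spermidine, 5% glycerol. Inhibitor added in 10% DMSO; 30 min at 37 °C. Sarkosyl stop, 1% agarose/TAE gel, EtBr stain, relaxed DNA seen under UV.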

[4] = as §1; procedure, shortened: as §2
[5] = target: T2, DNA topoisomerase 1 (Homo sapiens, UniProt P11387); test: as §3; procedure, shortened: as §4
T2 sequence (P11387 whole entry): T1 sequence (whole entry)

Activity [1] | Activity [3] | IC50 [4] [µM] | IC50 [5] [µM] | SMILES | Activity [2] | IC50 [2] [µM]
inactive | inactive | – | – | COC(=O)[C@H]1[C@H]2C[C@@H]3c4[nH]c5ccccc5c4CCN3C[C@H]2CC[C@@H]1O | inactive | –
– | – | 175 | 40 | O=C(O)[C@H]1[C@H]2C[C@@H]3c4[nH]c5ccccc5c4CCN3C[C@H]2CC[C@@H]1O [ISORAUHIMBINIC ACID] | – | 125
inactive | inactive | 125 | 30 | COC(=O)[C@@H]1[C@H]2C[C@H]3c4[nH]c5ccccc5c4CCN3C[C@@H]2CC[C@@H]1O [YOHIMBINE] | inactive | 84

More lines, now with the values behind:

SMILES | Activity [1] | Activity [3] | IC50 [4] [µM] | IC50 [5] [µM] | Activity [2] | IC50 [2] [µM]
COC(=O)[C@H]1[C@H]2C[C@@H]3c4[nH]c5cc(OC)ccc5c4CCN3C[C@H]2C[C@@H](OC(=O)/C=C/c2cc(OC)c(OC)c(OC)c2)[C@@H]1OC | inactive | inactive | – | – | inactive | –
COC(=O)[C@H]1[C@H]2C[C@@H]3c4[nH]c5ccccc5c4CCN3C[C@H]2CC(O)[C@@H]1O (stereo partly specified) | inactive | inactive | – | – | inactive | –
CC[C@@]1(O)C(=O)OCc2c1cc1n(c2=O)Cc2cc3ccccc3nc2-1 [CAMPTOTHECIN] | – | – | > 1000 | – | – | 130
COc1cc([C@@H]2c3cc4c(cc3[C@@H](O[C@@H]3O[C@@H]5CO[C@@H](C)O[C@H]5[C@H](O)[C@H]3O)[C@H]3COC(=O)[C@H]23)OCO4)cc(OC)c1O [ETOPOSIDE] | – | – | 40 | > 1000 | – | 150
COC(=O)[C@H]1[C@H]2C[C@@H]3c4[nH]c5cc(OC)ccc5c4CCN3C[C@H]2C[C@@H](OC(=O)c2cc(OC)c(OC)c(OC)c2)[C@@H]1OC [RESERPINE] | – | – | 20 | 160 | – | 67

— ChEMBL document CHEMBL1158781, “Indole alkaloids and other constituents of Rauwolfia serpentina” (J Nat Prod, 2005)
